The nature of assay [1]: inhibitors of TNFa-induced NFkB p65 translocation, primary screen, imaging, HUVEC, MLSMR starter and 10KST1 sets (AID 438).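 For inhibition: signal is the nuclear over cytoplasmic p65 intensity ratio per well.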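 Note: compound added about 3h40 before a 20 min TNFalpha stimulation.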 The following applies: HUVEC TNFa-induced p65 nuclear translocation; cell count: measured here: nuclei count (cytotoxicity indicator), at 2.08 µM; inhibition: at 2 µM, stronger effect = higher value, 0% TNFa-plus-vehicle, 100% no-TNFa wells.
The nature of assay [2]: endothelial E-selectin expression blockers – imaging, HUVEC, immunofluorescence, MLSMR starter and 10KST1 sets, primary screen (AID 487;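 active = visually confirmed hit in the image check and inhibition above 20%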;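 for inhibition: signal is fraction of cell area covered by stained E-selectin grains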;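 for nuclei count: 100% = median nuclei count of all wells on the same plate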). As to conditions: HUVEC TNFalpha-induced E-selectin immunofluorescence imaging, at 2 µM; inhibition: stronger effect = higher value; nuclei count: measured here: cell number, toxicity.
A short description of assay [3]: Primary imaging screen for DUSP6 inhibitors that restore phospho-Erk in transfected HeLa cells, chemical complementation (AID 609;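 active = compounds giving at least 50% inhibition in the cell-based MKP-3 phosphatase rescue imaging test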;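 for inhibition: phospho-Erk level distribution per well compared with pooled transfected vehicle control wells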). As to conditions: HeLa MKP-3 transfected, phospho-Erk imaging KS statistic, at 10 µM, cells stimulated with TPA for 15 min.
In assay [4] the target is Dual specificity protein phosphatase 6 (Homo sapiens) (UniProt Q16828). The description is as above. The following applies: HeLa MKP-3 transfected, phospho-Erk imaging KS statistic; at 10 µM; stronger effect = higher value; cells stimulated with TPA for 15 min.
Chain of Dual specificity protein phosphatase 6 (Homo sapiens) (Q16828 whole entry, looked up): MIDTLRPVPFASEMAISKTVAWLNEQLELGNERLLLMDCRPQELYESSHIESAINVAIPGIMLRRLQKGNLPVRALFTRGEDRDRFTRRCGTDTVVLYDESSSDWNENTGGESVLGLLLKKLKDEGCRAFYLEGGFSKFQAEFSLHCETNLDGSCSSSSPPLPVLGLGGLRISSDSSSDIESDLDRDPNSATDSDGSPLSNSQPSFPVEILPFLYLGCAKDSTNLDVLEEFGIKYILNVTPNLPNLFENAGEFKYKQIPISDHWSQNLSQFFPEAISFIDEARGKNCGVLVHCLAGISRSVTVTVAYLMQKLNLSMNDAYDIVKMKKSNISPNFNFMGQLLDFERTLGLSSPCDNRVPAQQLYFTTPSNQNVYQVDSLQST
Assay [5] addresses Voltage-gated potassium channel subunit beta-2 (Rattus norvegicus) (UniProt P62483). In words: inhibitors of rat Kvbeta2 reductase activity – biochemical, NADPH fluorescence, primary screen (AID 622;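 active = fluorescence slope higher than the sample average by over 3 SD, cut at about -0.22 in these data, passing the limit was not always enough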;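 note: slope of raw intensity against log time taken from 70 to 1610 s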). As to conditions: recombinant KvBeta, 4-cyanobenzaldehyde reduction, at 10 µM, stronger effect = higher value.
Assay [6] has the same target. In words: enhancers of rat Kvbeta2 NADPH turnover – biochemical, NADPH fluorescence, primary screen (AID 623;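 active = NADPH fluorescence slope more negative than the mean of all samples by about 3 SD, 99.7% confidence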;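 note: fluorescence intensity change per second fitted from 20 to 320 s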). The following applies: Recombinant KvBeta, NADPH fluorescence decrease slope, 10 min; at 10 µM; stronger effect = lower value.
The target in assay [7] is Muscarinic acetylcholine receptor M4 (Homo sapiens) (UniProt P08173). In words: M4-linked GIRK flux change, two-sided – cell-based, HEK293 M4/GIRK, thallium flux, BTC-AM, M4 allosteric agonist project, primary screen (AID 625;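 active = fluorescence slope after compound addition differing from the mean of all tested samples at 99.7% confidence, mostly higher but some lower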;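 note: thallium influx through GIRK channels coupled to M4 in HEK293 cells with BTC-AM dye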). The following applies: at 10 µM, actives lie on both sides. A digest of the protocol:
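Material: HEK293 cells with M4 receptor and GIRK channels; Times: cells overnight at 37 °C, BTC-AM loading 1 h, reads 2 min total; Technique: kinetic BTC-AM fluorescence sampled at 1 Hz, 10 s pre-addition baseline; Read-out basis: slope over 15–24 s of trace normalized to starting intensity; Controls: carbachol positive, DMSO negative.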

Assay [8] can be described thus: inhibitors of larval lipid processing in zebrafish, primary screen, whole organism, PED6 fluorescence, gall bladder and intestine (AID 686;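 active = a full or partial loss of lipid-probe fluorescence in the fish gall bladder, intestine or both, judged by eye; inactive = no fluorescence loss, or compound toxic to the fish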;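 note: larvae 5 to 7 days old with five fish per well; signal comes from phospholipase A2 cleavage of quenched PED6 carried via bile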). The following applies: Zebrafish larvae PED6 lipid processing, fluorescence scoring; screened at 20 µM (by protocol). A digest of the protocol:
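Incubation: overnight exposure of larvae to compound plus PED6 / Test system: live zebrafish larvae aged 5-7 days, whole organism / Amount: 5 larvae per well / Read-out basis: visual per-well fluorescence inhibition score / Signal: visual fluorescence microscopy scoring of gall bladder, gut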

Assay [9] in a line: loss of swimming-algae plug formation – whole organism, Chlamydomonas reinhardtii, WT vs cilia-less mutant, absorbance, 96-well, primary screen (AID 463189;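 active = inhibition at or above 50% relative to wild type and mutant plate controls; inactive = inhibition below 50%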;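 note: 0% = wild type cc124 cells in DMSO and 100% = ciliumless bld1 mutant cells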). As to conditions: Chlamydomonas reinhardtii gravitaxis, OD600 absorbance, 2 days; at 10 µM; stronger effect = higher value.
Where [10] appears, read: measured here: cell density z-score.
The mark [11] stands for this setting: measured here: nuclear c-Myc green intensity z-score.
Setting [12] is: measured here: nuclear pErk red intensity z-score, stronger effect = higher value.

Calls of active or inactive are those of the source.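 Rule for the calls, unless noted: active = inhibition above 20% together with a positive visual image hit; inconclusive = visual image hit but inhibition not above 20%; inactive = no visual image hit.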

Chain of Muscarinic acetylcholine receptor M4 (Homo sapiens) (P08173 whole entry, looked up): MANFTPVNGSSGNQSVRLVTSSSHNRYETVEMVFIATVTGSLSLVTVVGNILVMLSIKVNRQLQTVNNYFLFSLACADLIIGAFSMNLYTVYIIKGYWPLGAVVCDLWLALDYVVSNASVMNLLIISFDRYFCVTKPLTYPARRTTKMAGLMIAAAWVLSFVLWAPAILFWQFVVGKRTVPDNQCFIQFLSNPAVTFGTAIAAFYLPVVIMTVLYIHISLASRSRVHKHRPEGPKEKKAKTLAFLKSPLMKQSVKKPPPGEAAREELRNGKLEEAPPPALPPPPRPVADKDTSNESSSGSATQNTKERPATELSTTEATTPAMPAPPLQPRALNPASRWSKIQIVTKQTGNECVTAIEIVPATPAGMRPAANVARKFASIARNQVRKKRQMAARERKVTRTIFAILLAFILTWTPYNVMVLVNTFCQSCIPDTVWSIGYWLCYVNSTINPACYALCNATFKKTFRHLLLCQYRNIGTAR
Chain of Voltage-gated potassium channel subunit beta-2 (Rattus norvegicus) (P62483 whole entry, looked up): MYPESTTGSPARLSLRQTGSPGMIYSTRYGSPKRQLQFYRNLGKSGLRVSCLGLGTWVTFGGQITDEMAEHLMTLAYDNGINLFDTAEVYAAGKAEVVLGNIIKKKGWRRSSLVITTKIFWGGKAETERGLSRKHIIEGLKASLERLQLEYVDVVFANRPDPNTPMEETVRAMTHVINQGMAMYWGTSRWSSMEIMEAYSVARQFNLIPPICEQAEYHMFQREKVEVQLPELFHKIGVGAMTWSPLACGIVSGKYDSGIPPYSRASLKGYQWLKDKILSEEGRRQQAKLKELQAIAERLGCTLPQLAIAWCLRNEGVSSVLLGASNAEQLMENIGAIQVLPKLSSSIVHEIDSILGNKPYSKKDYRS

The term inhibition denotes the relative decrease from the control value, in per cent. On to `Cc1[nH]nc(-c2ccc(O)cc2O)c1Oc1ccccc1`, for which, in [1], the cell count was found to be 565. Moreover, the inhibition in assay [1] is -2.3% (inactive); in assay [2], -110% (inactive); in assay [4], 15.9% (inactive); in [9], 9.24% (inactive). The same molecule showed a nuclei count in assay [2] of 175%. In addition, the z-score in assay [3] (setting [10]) was 1.43; in assay [3] (setting [11]), -0.0429; in assay [3] (setting [12]), -0.868. Also, the results for the fluorescence slope in assay [5] and in assay [7] were -0.433 (inactive) and 0.00505 (inactive), respectively. Further, the NADPH fluorescence slope in assay [6] is -7e-05 (inactive). Also, in assay [8], the result was inactive.
Turning to `CC1(C)Cc2nc3sc4c(N(CCO)CCO)ncnc4c3cc2CO1`, the cell count in assay [1] came to 383. Also, the inhibition is -7.2% (inactive) in assay [1], 7.7% (inactive) in assay [2], -4.59% (inactive) in assay [4] and 36.1% (inactive) in assay [9]. The nuclei count in assay [2] came out at 82.1%. For the same molecule, the z-score in assay [3] (setting [10]) is -1.35; in [3] (setting [11]), 0.534; in assay [3] (setting [12]) it was 1.17. Further, the fluorescence slope was -0.474 (inactive) in [5] and 0.00508 (inactive) in [7]. The NADPH fluorescence slope in assay [6] was -1.1e-05 (inactive). Further, in assay [8], the call was inactive.
Turning to `CCOC(=O)c1[nH]c2ccccc2c1NC(=O)CN(C)C`, the cell count in assay [1] came out at 656. Also, the inhibition in assay [1] was 2.2% (inactive); in [2] it was -136% (inactive); in assay [4] it was 7.93% (inactive); in [9], -6.18% (inactive). Besides, the nuclei count in assay [2] amounted to 180%. Besides, the z-score was 0.955 in assay [3] (setting [10]), 0.5 in assay [3] (setting [11]) and -0.213 in assay [3] (setting [12]). The fluorescence slope in assay [5] is -0.476 (inactive); in assay [7] it was 0.00584 (inactive). The NADPH fluorescence slope in assay [6] is -4.7e-05 (inactive). For the same molecule, the outcome in assay [8] was inactive.
`CCOc1ccc(-c2nc(C#N)c(NCC(C)C)o2)cc1`: in assay [1], the cell count is 402. Besides, the inhibition in assay [1] was -4% (inactive); in [2], -45.5% (inactive); in assay [4], -2.69% (inactive); in assay [9], -4.03% (inactive). For the same molecule, the nuclei count in assay [2] came to 159%. Besides, the z-score is -1.19 in assay [3] (setting [10]), -0.813 in assay [3] (setting [11]) and 2.25 in assay [3] (setting [12]). The fluorescence slope was -0.474 (inactive) in [5] and 0.00573 (inactive) in assay [7]. Also, the NADPH fluorescence slope in [6] is -8e-05 (inactive). Moreover, the molecule was classed as inactive in assay [8].
For `Cc1ccccc1N1C(=O)CC(Sc2nnc(-c3ccccc3)o2)C1=O` (stereo not given), in assay [1], the cell count is 482. The inhibition in assay [1] is -2.4% (inactive); in assay [2] it was -29.2% (inactive); in assay [4], 5.95% (inactive); in [9], 57.7% (active). The nuclei count in [2] was found to be 177%. Besides, the z-score was -0.982 in [3] (setting [10]), -1.28 in assay [3] (setting [11]) and 2.47 in assay [3] (setting [12]). Moreover, the results for the fluorescence slope in assay [5] and in assay [7] were -0.383 (inactive) and 0.00539 (inactive), respectively. In addition, the NADPH fluorescence slope in [6] is -3.3e-05 (inactive). In assay [8], the outcome was inactive.
In the case of `Cn1c(N)c(C#N)c(C#N)c1-c1ccccc1`, the cell count in [1] was 625. In addition, the inhibition in [1] was -10.7% (inactive); in assay [2], -93.2% (inactive); in assay [4], -2.59% (inactive); in assay [9], 31.5% (inactive). Further, the nuclei count in assay [2] is 183%. In addition, the results for the z-score in assay [3] (setting [10]), in [3] (setting [11]) and in assay [3] (setting [12]) were -0.336, -0.891 and 0.762, respectively. In addition, the fluorescence slope in assay [5] was -0.339 (inactive); in assay [7], 0.00399 (inactive). Moreover, the NADPH fluorescence slope in [6] is -1.8e-05 (inactive). For the same molecule, in assay [8], the call was inactive.
As for `O=C(C1CCCCC1)N1CCCn2c1nc1ccccc12`, in [1], the cell count turned out to be 466. In addition, the inhibition in assay [1] is -4.2% (inactive); in [2], 40.4% (inactive); in assay [4], -0.233% (inactive); in [9], -20.3% (inactive). This molecule displayed a nuclei count in assay [2] of 93.7%. The z-score was 0.0435 in assay [3] (setting [10]), 0.0435 in assay [3] (setting [11]) and -0.166 in [3] (setting [12]). The fluorescence slope was -0.481 (inactive) in [5] and 0.00633 (inactive) in [7]. Further, the NADPH fluorescence slope in assay [6] was -3.7e-05 (inactive). The outcome in assay [8] was inactive.
Turning to `Cc1cc(C)n(-c2ncnc3sc(C)c(C)c23)n1`, the cell count in assay [1] is 577. Further, the inhibition in assay [1] is -0.8% (inactive); in assay [2] it was -64.7% (inactive); in assay [4] it was 19.8% (inactive); in assay [9], -1.64% (inactive). In [2], this molecule returned a nuclei count of 157%. In addition, the z-score was determined as 0.455 in assay [3] (setting [10]), 0.0261 in assay [3] (setting [11]) and 1.38 in assay [3] (setting [12]). The fluorescence slope is -0.293 (inactive) in [5] and 0.00669 (inactive) in [7]. In addition, in [6], the NADPH fluorescence slope is -3.5e-05 (inactive). The result in assay [8] was inactive.
Turning to `CN1C(=O)NC(c2ccccc2)C2=C1CN(Cc1ccccc1)C2=O` (stereo not given), in [1], the cell count is 400. The inhibition was -7.1% (inactive) in assay [1], -56.6% (inactive) in assay [2], -2.59% (inactive) in assay [4] and 23.3% (inactive) in assay [9]. Besides, in assay [2], the nuclei count is 139%. In addition, the results for the z-score in assay [3] (setting [10]), in assay [3] (setting [11]) and in [3] (setting [12]) were 0.502, -1.59 and 1.04, respectively. In addition, the fluorescence slope in [5] is -0.501 (inactive); in assay [7], 0.00419 (inactive). Moreover, the NADPH fluorescence slope in assay [6] is -0.000103 (inactive). Moreover, the molecule was classed as inactive in [8].
As to `O=S(=O)(/C=C/c1ccccc1)Nc1ccc2c(c1)OCO2`, the cell count in assay [1] worked out at 371. In addition, the inhibition is -6.3% (inactive) in assay [1], -96.3% (inactive) in assay [2], -2.59% (inactive) in assay [4] and 4.72% (inactive) in assay [9]. Further, in [2], the nuclei count was 154%. Further, the z-score in assay [3] (setting [10]) is 0.539; in [3] (setting [11]) it was -2; in [3] (setting [12]), 0.714. In addition, the fluorescence slope in assay [5] was -0.476 (inactive); in [7], 0.00384 (inactive). Also, the NADPH fluorescence slope in assay [6] is -9.8e-05 (inactive). Further, the result in [8] was inactive.

These data come from PubChem BioAssay.
